Results taken from ChEMBL document CHEMBL1629697, “Endocannabinoids inhibit the growth of free-living amoebae” (Antimicrob Agents Chemother, 2010).
Calls of active or inactive are those of the source. The calls are words filed in the database; no cut-off is given here.

Assays:
Acanthamoeba castellanii [1] = experiment: Antimicrobial activity against Acanthamoeba castellanii assessed as growth inhibition at 10 ug/ml upto 3 days by hemocytometer; type: functional, organism-based
In short: (§1)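 Amoebae maintained at 30°C on E. coli lawns on nonnutrient agar, then axenic at 37°C in SCGYEM. Seeded day 0 at 2 × 10^5 cells/ml in SCGYEM with or without endocannabinoid, added in ethanol (0.05% final); vehicle controls contained ethanol. Tubes incubated slanted at 37°C; cell concentration counted daily by hemocytometer through day 3.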

Hartmannella vermiformis [2] = experiment: Antimicrobial activity against Hartmannella vermiformis assessed as growth inhibition at 10 ug/ml upto 3 days by hemocytometer; type: functional; conditions: Vermamoeba vermiformis; in short: as §1
Willaertia magna [3] = experiment: Antimicrobial activity against Willaertia magna c2c Maky ATCC PTA-7824 assessed as growth inhibition at 10 ug/ml upto 3 days by hemocytometer; type: functional; in short: as §1
Acanthamoeba castellanii [4] = experiment: Antimicrobial activity against Acanthamoeba castellanii assessed as growth inhibition at 2 ug/ml after 3 days by hemocytometer; type: functional, organism-based; in short: as §1
Hartmannella vermiformis [5] = experiment: Antimicrobial activity against Hartmannella vermiformis assessed as growth inhibition at 2 ug/ml after 3 days by hemocytometer; type: functional; conditions: Vermamoeba vermiformis; in short: as §1
Willaertia magna [6] = experiment: Antimicrobial activity against Willaertia magna c2c Maky ATCC PTA-7824 assessed as growth inhibition at 2 ug/ml after 3 days by hemocytometer; type: functional; in short: as §1
Acanthamoeba castellanii [7] = experiment: Antimicrobial activity against Acanthamoeba castellanii assessed as growth inhibition at 5 ug/ml after 3 days by hemocytometer; type: functional, organism-based; in short: as §1
Hartmannella vermiformis [8] = experiment: Antimicrobial activity against Hartmannella vermiformis assessed as growth inhibition at 5 ug/ml after 3 days by hemocytometer; type: functional; conditions: Vermamoeba vermiformis; in short: as §1
Willaertia magna [9] = experiment: Antimicrobial activity against Willaertia magna c2c Maky ATCC PTA-7824 assessed as growth inhibition at 5 ug/ml after 3 days by hemocytometer; type: functional; in short: as §1
Acanthamoeba castellanii [10] = experiment: Antimicrobial activity against Acanthamoeba castellanii assessed as growth inhibition at 10 ug/ml after 3 days by hemocytometer relative to control; type: functional; conditions: 72 h; in short: as §1
Hartmannella vermiformis [11] = experiment: Antimicrobial activity against Hartmannella vermiformis assessed as growth inhibition at 10 ug/ml after 3 days by hemocytometer relative to control; type: functional; conditions: Vermamoeba vermiformis, 72 h, read-out: INH; in short: as §1
Willaertia magna [12] = experiment: Antimicrobial activity against Willaertia magna c2c Maky ATCC PTA-7824 assessed as growth inhibition at 10 ug/ml after 3 days by hemocytometer relative to control; type: functional; conditions: c2c Maky ATCC PTA-7824, 72 h, read-out: INH; in short: as §1
Acanthamoeba castellanii [13] = experiment: Antimicrobial activity against Acanthamoeba castellanii after 3 days by hemocytometer; type: functional, organism-based; conditions: 72 h; in short: as §1
Hartmannella vermiformis [14] = experiment: Antimicrobial activity against Hartmannella vermiformis after 3 days by hemocytometer; type: functional; conditions: Vermamoeba vermiformis, 72 h; in short: as §1
Willaertia magna [15] = experiment: Antimicrobial activity against Willaertia magna c2c Maky ATCC PTA-7824 after 3 days by hemocytometer; type: functional; conditions: c2c Maky ATCC PTA-7824, 72 h; in short: as §1
Acanthamoeba castellanii [16] = experiment: Antimicrobial activity against Acanthamoeba castellanii assessed as decrease in viable cell concentration at 20 ug/ml after 3 days by hemocytometer; type: functional, organism-based; in short: as §1
Hartmannella vermiformis [17] = experiment: Antimicrobial activity against Hartmannella vermiformis assessed as decrease in viable cell concentration at 20 ug/ml after 3 days by hemocytometer; type: functional; conditions: Vermamoeba vermiformis; in short: as §1
Willaertia magna [18] = experiment: Antimicrobial activity against Willaertia magna c2c Maky ATCC PTA-7824 assessed as decrease in viable cell concentration at 20 ug/ml after 3 days by hemocytometer; type: functional; in short: as §1

CCCCC/C=C\C/C=C\C/C=C\C/C=C\CCCC(=O)NCCO [ANANDAMIDE]
inhibition (Acanthamoeba castellanii [1]): Active
inhibition (Hartmannella vermiformis [2]): Active
inhibition (Willaertia magna [3]): Active
inhibition (Acanthamoeba castellanii [4]): Active
inhibition (Hartmannella vermiformis [5]): Active
inhibition (Willaertia magna [6]): Active
inhibition (Acanthamoeba castellanii [7]): Active
inhibition (Hartmannella vermiformis [8]): Active
inhibition (Willaertia magna [9]): Active
inhibition at 10 µg/mL (Acanthamoeba castellanii [10]): 68%
inhibition at 10 µg/mL (Hartmannella vermiformis [11]): 96%
inhibition at 10 µg/mL (Willaertia magna [12]): 58%
IC50 (Acanthamoeba castellanii [13]): 17 µM
IC50 (Hartmannella vermiformis [14]): 14 µM
IC50 (Willaertia magna [15]): 20 µM
inhibition (Acanthamoeba castellanii [16]): Active
inhibition (Hartmannella vermiformis [17]): Active
inhibition (Willaertia magna [18]): Active
